From ChEMBL document CHEMBL4619773, “Chemoreactive-Inspired Discovery of Influenza A Virus Dual Inhibitor to Block Hemagglutinin-Mediated Adsorption and Membrane Fusion” (J Med Chem, 2020)
Converted amounts (≈) assume the structure as drawn. The source made the active and inactive calls. No cut-off for these calls is given here.

Legend:
[1] = Cumulative drug excretion in rat feces at 0.35mg/kg, iv administered as single dose measured after 72 hrs; format: ADME, organism-based; conditions: faeces, read-out: Drug excretion
Procedure, shortened: (§1)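 Single oral (gavage, 0.5% CMC-Na) or iv (tail vein, PEG400) dosing was given to male Kunming mice or Sprague Dawley rats held in metabolic cages. Urine and feces were collected at intervals to 72 h. Feces were dried, ground and homogenized in water (1:9 w/v). Samples were precipitated with acetonitrile containing internal standard and analysed by LC-MS/MS.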

Influenza A virus [2] = test: Antiviral activity against Influenza A virus (A/Puerto Rico/8/1934(H1N1)) infected in human A549 cells assessed as reduction in endocytosis and nuclear import of viral RNP by measuring green fluorescence of NP protein in both cytoplasm and nucleus at 25 ug/ml during early infection stage (0 to 2 hrs post infection) by indirect immunofluorescence assay; format: functional, organism-based
Procedure, shortened: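 PR8 virus was pretreated with or without 25 µg/ml compound for 1 h at 37 °C before infection. After adsorption, compound- or DMSO-containing medium was added. At 2 h p.i. cells were fixed (4% PFA), permeabilized (0.5% Triton X-100) and blocked (2% BSA). They were stained with anti-NP antibody, FITC secondary antibody and DAPI, then imaged by confocal microscopy.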

[3] = target: Hemagglutinin (Influenza A virus (A/Puerto Rico/8/1934(H1N1))) (UniProt P03452); test: Inhibition of Hemagglutinin in Influenza A virus (A/Puerto Rico/8/1934(H1N1))/H1N1 pseudovirus infected in 293FT cells assessed as reduction in virus infection at 50 ug/ml pre-treated with virus before infection and measured after 48 hrs by inverted fluorescence microscopy; format: cell-based
Hemagglutinin (Influenza A virus (A/Puerto Rico/8/1934(H1N1))), sequence (P03452 whole entry): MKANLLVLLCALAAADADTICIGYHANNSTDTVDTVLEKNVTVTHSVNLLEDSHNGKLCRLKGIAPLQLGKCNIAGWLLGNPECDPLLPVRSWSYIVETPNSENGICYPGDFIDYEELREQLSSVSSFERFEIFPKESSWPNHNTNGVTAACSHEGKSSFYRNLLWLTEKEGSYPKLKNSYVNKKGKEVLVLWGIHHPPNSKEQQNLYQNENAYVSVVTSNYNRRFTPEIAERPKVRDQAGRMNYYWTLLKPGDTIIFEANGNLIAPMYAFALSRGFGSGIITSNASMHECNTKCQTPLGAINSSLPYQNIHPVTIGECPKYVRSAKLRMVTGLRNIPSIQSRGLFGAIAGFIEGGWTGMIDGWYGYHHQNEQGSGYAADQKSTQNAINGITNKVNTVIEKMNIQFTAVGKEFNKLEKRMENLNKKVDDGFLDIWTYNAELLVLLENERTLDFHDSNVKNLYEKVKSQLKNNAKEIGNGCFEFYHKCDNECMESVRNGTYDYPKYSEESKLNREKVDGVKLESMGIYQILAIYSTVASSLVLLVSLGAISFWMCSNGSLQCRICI
Procedure, shortened: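 PR8 pseudoviruses (IAV-GFP) carrying wild-type HA or a mutant HA (T30N/E233D/T359A or T359A) were made in 293FT cells by co-transfecting HA, NA, HIV backbone and GFP reporter plasmids, and supernatants were harvested at 48 h. Pseudovirus was pretreated with compound at 50 µg/ml for 1 h at 37 °C before infection. Infected GFP-positive cells were viewed by fluorescence microscopy 48 h p.i.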

[4] = Toxicity in Kunming mouse assessed as effect on LDH level at 5 to 10 mg/kg/day, po for 7 days; format: organism-based; conditions: in vivo, 168 h
Procedure, shortened: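 Male Kunming mice (20–25 g) received compound orally at 5 or 10 mg/kg/day, suspended in 0.5% sodium carboxymethyl cellulose, once daily for 7 days; controls received vehicle. Serum was collected under isoflurane 24 h after the last dose. AST, ALT, CR, BUN, LDH, CK and CK-MB were measured with commercial kits.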

Influenza A virus [5] = test: Antiviral activity against wild type Influenza A virus (A/Puerto Rico/8/1934(H1N1)) pseudovirus infected in 293FT cells incubated for 48 hrs by inverted fluorescence microscopy; format: functional, organism-based
Procedure, shortened: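 GFP-reporter lentiviral pseudoviruses bearing PR8 wild-type or mutant (T30N/E233D/T359A or T359A) HA plus NA were produced in 293FT cells. Pseudovirus was pretreated with 50 µg/ml compound for 1 h at 37 °C before infection. GFP-positive cells were counted by fluorescence microscopy at 48 h p.i.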

[6] = Cumulative drug excretion in rat urine at 3.5 mg/kg, po administered as single dose measured after 72 hrs; format: ADME, organism-based; conditions: read-out: Drug excretion; procedure, shortened: as §1
[7] = Cumulative drug excretion in rat urine at 0.35mg/kg, iv administered as single dose measured after 72 hrs; format: ADME, organism-based; conditions: read-out: Drug excretion; procedure, shortened: as §1
[8] = Selectivity index, ratio of CC50 for cytotoxicity in dog MDCK cells assessed as reduction in cell viability incubated for 48 hrs by crystal violet staining based assay to […] in dog MDCK cells assessed as reduction in cell viability incubated for 48 hrs by crystal violet staining based assay
[9] = AUC (0 to t) in rat at 0.35 mg/kg /kg, iv administered as single dose; format: ADME, organism-based; conditions: in vivo
Procedure, shortened: (§2)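 Male Kunming mice (20-25 g) and male Sprague Dawley rats (180-220 g) were fasted 12 h before dosing. Oral dosing was by gavage as a suspension in 0.5% sodium carboxymethyl cellulose; iv dosing was via tail vein in PEG400. Serial plasma samples were taken to 24 h, protein-precipitated with acetonitrile plus N-CH3 internal standard, and quantified by LC-MS/MS (n=3). Bioavailability = AUCoral/AUCiv.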

[10] = target: Hemagglutinin (Influenza A virus (A/Puerto Rico/8/1934(H1N1))) (UniProt P03452); test: Inhibition of Hemagglutinin in Influenza A virus (A/Puerto Rico/8/1934(H1N1)) assessed as reduction in virus-induced aggregation of chicken erythrocytes at 3.125 to 50 ug/mL incubated for 60 mins by hemagglutination assay
Procedure, shortened: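 Hemagglutination inhibition with PR8 virus and chicken RBCs standardized per the WHO manual. Virus was serially diluted 2-fold and 1% cRBCs were added at equal volume. After 60 min at 4 °C, negative wells show a sedimented red button and positive wells stay opaque without sedimentation. Compound was tested at 3.125–50 µg/mL.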

Influenza A virus [11] = test: Antiviral activity against Influenza A virus (A/Puerto Rico/8/1934(H1N1)) infected in MDCK cells assessed as decrease in viral titers at 50 ug/ml pre-treated with virus before infection and measured 24 hrs post infection by HA assay; format: functional, organism-based
Procedure, shortened: (§3)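 MDCK cells were infected at high moi (≈3.0 PFU/cell). Virus-containing supernatants were serially diluted 2-fold and mixed with an equal volume of 1% chicken red blood cells. After 60 min at 4 °C, wells were scored for button sedimentation versus opaque agglutination to give titers.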

[12] = Cumulative drug excretion in mouse urine at 0.5 mg/kg, iv administered as single dose measured after 72 hrs; format: ADME, organism-based; conditions: read-out: Drug excretion; procedure, shortened: as §1
Influenza A virus H3N2 = test: Antiviral activity against Influenza A virus H3N2 (A/swine/Minnesota/02719/2009) infected in MDCK cells by HA assay; format: functional, organism-based; procedure, shortened: as §3
[13] = target: Hemagglutinin (Influenza A virus (A/Puerto Rico/8/1934(H1N1))) (UniProt P03452); test: Inhibition of trypsin-mediated cleavage of Influenza A virus (A/Puerto Rico/8/1934(H1N1)) Hemagglutinin (HA0) at 50 ug/ml incubated for 30 mins by Coomassie blue fast staining and SDS-PAGE gel based trypsin susceptibility assay
Procedure, shortened: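 About 5 µg PR8 HA protein was preincubated with about 50 µg/ml compound for 30 min at RT; controls received 2% DMSO. Samples were acidified with 1 M sodium acetate pH 5.0 (one kept at pH 7.0) for 20 min at 37 °C, then neutralized with 200 mM Tris pH 8.5. TPCK-trypsin was added at 1:50 by mass for 30 min at 37 °C. Samples were run on non-reducing 12% SDS-PAGE with Coomassie staining.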

Influenza A virus [14] = test: Antiviral activity against Influenza A virus (A/Puerto Rico/8/1934(H1N1)) infected in Kunming mouse assessed as decrease in lung TNFalpha level at 20 to 40 ug/day dosed intranasally starting 4 hrs after viral challenge and continued for 4 days by ELISA; format: functional, organism-based
Procedure, shortened: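 Four-week-old female Kunming mice received PR8 intranasally (500 PFU/mouse in 40 µL PBS) and were then dosed once daily orally or intranasally. Lungs were collected on day 4, and TNF-α and IL-6 in lung tissue were measured by ELISA.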

[15] = Metabolic stability in human liver microsomes at 2 uM after 60 mins; format: ADME, Microsome; conditions: read-out: Stability
Procedure, shortened: (§4)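 Mouse, rat or human liver microsomes (final 0.5 mg/mL protein) were preincubated with an NADPH-regenerating system in 50 mM Tris-HCl pH 7.4 at 37 °C for 5 min. Compound was added at 2 µM final and incubated at 37 °C; NADPH-free incubations served as controls. Reactions were quenched with acetonitrile plus internal standard at 60 min. Percent remaining was measured by LC-MS/MS (n=3).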

[16] = Half life in rat at 3.5 mg/kg , po administered as single dose; format: ADME, organism-based; conditions: in vivo; procedure, shortened: as §2
[17] = Metabolic stability in rat liver microsomes at 2 uM after 60 mins; format: ADME, Microsome; conditions: read-out: Stability; procedure, shortened: as §4

CC(=O)c1cc(C)c(O)c(Cc2[nH]c3ccccc3c2Cc2c(O)c(C)cc(C(C)=O)c2O)c1O
dose excreted at 72 h [1]: 7.2%
Activity (Influenza A virus [2]): Active
inhibition [3]: Active
Activity [4]: Non-Toxic
IC50 (Influenza A virus [5]): 6 µg/mL (≈ 12.7 µM)
dose excreted at 72 h [6]: 0.004%
dose excreted at 72 h [7]: 0.006%
Ratio CC50/IC50 [8]: 55.8
AUC(0-t) [9]: 10100 ng·h/mL
inhibition [10]: Active
Activity (Influenza A virus [11]): Active
dose excreted at 72 h [12]: 0.3%
Activity (Influenza A virus H3N2): Dose-dependent effect
inhibition [13]: inactive
Activity (Influenza A virus [14]): Active
remaining at 1 h, 2 µM [15]: 71.6%
half-life [16]: 3.3 h
remaining at 1 h, 2 µM [17]: 36.6%
